The subject of experiment [1] is Escherichia coli. Briefly: Limiting rate constant for inactivation of Escherichia coli glucosamine synthetase was determined. The procedure, abridged:
(§1)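 E. coli glucosamine synthetase was preincubated 15 min at 37 °C in 100 mM potassium phosphate, pH 7.5, with 10 mM fructose-6-phosphate and 50 mM KCl, then inhibitor was added. Timed aliquots were diluted 40-fold into the same buffer with 6 mM L-glutamine, and residual activity was read by colorimetric glutamate assay. The ln(residual activity)-versus-time plot gave t1/2, and kobs = ln2/t1/2. kobs versus [I] was fitted by Kitz–Wilson to give k+2 and Ki.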

Experiment [2] in a line: Steady-state inactivation rate constant for inactivation of Escherichia coli glucosamine synthetase was determined. The method, boiled down: as §1
A short description of experiment [3]: Second order rate constant ([…]) was determined. The method, boiled down:
as §1

Experiment [4] can be described thus: Second order rate constant ([…]) with Escherichia coli glucosamine synthetase. The procedure, abridged: as §1
Experiment [5] relates to Escherichia coli. Nature of the experiment: Limiting rate constant for inactivation of Escherichia coli glucosamine synthetase was determined; No inhibition at 200 uM.
A short description of experiment [6]: Steady-state inactivation rate constant for inactivation of Escherichia coli glucosamine synthetase was determined; No inhibition at 200 uM.
Experiment [7] in a line: Second order rate constant ([…]) was determined; No inhibition at 200 uM.

The compound `CC(=[N+]=[N-])C(=O)CC[C@H](N)C(=O)O` registered a K+2 in the experiment with Escherichia coli [1] of 0.02 min⁻¹. Also, the Ki in experiment [2] was found to be 1.1 µM. In addition, the K+2/Ki in experiment [3] came to 333 M⁻¹ s⁻¹.

`N[C@@H](CCC(=O)CBr)C(=O)O` had a K+2 in the experiment with Escherichia coli [1] of 0.4 min⁻¹. In experiment [2], this compound came in with a Ki of 2.7 µM. Moreover, the K+2/Ki in experiment [3] was 2500 M⁻¹ s⁻¹.

For `C[S+](C)CC(=O)CC[C@H](N)C(=O)O`, the K+2 in the experiment with Escherichia coli [1] is 0.12 min⁻¹. Besides, the Ki in experiment [2] is 0.37 µM. Further, in experiment [3], the K+2/Ki is 5330 M⁻¹ s⁻¹.

`N[C@@H](CCC(=O)CCl)C(=O)O`: the K+2 in the experiment with Escherichia coli [1] was found to be 0.19 min⁻¹. The compound further registered a Ki in experiment [2] of 62.5 µM. In addition, in experiment [3], the K+2/Ki amounted to 50 M⁻¹ s⁻¹.

As for `[N-]=[N+]=CC(=O)CC[C@H](N)C(=O)O` [6-DIAZO-5-OXO-L-NORLEUCINE], in the experiment with Escherichia coli [1], the K+2 was found to be 0.7 min⁻¹. In addition, the Ki in experiment [2] was determined as 9.5 µM. Besides, the K+2/Ki in experiment [4] stood at 1170 M⁻¹ s⁻¹.

As to `N#CCC[C@H](N)C(=O)O`, the “K+2” value in the experiment with Escherichia coli [5] was “No inhibition”. In addition, in experiment [6], the Ki entry is “No inhibition”. In addition, the “K+2/Ki” value in experiment [7] is “No inhibition”.
